Data as given in ChEMBL document CHEMBL5352425, “Discovery of the 4-aminopiperidine-based compound EM127 for the site-specific covalent inhibition of SMYD3” (Eur J Med Chem, 2022).
Calls of active or inactive are those of the source. No cut-off for these calls is given here.

Columns and labels:
[1] = biological target: T1, Histone-lysine N-methyltransferase SMYD3 (Homo sapiens) (UniProt Q9H7B4); test: Binding affinity to full length recombinant SMYD3 (unknown origin) overexpressed in Escherichia coli Rosetta cells assessed as covalent adduct formation by SPR analysis
T1 sequence (whole entry): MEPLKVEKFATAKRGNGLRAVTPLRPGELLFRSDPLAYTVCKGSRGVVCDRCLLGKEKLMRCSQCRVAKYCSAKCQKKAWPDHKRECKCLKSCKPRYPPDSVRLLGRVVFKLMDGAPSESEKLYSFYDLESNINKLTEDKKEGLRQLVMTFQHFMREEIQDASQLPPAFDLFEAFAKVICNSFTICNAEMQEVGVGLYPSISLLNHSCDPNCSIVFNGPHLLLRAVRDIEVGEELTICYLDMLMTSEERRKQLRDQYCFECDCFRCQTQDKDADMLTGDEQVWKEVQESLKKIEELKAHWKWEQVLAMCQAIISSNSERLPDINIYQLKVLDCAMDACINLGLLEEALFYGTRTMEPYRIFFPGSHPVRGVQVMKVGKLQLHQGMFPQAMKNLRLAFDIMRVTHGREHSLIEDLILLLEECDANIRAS
Procedure, shortened: (§1)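 SPR on Biacore X100 at 15 °C: SMYD3 amine-coupled on CM5 chips at 6500–10000 RU, immobilised in HBS-T pH 7.4. Analysis buffer Tris-HCl 50 mM, NaCl 150 mM, 2 mM DTT, 0.05% Tween-20, 2% DMSO, pH 8.0, with or without SAM at saturating concentration. Equilibrium responses solvent-corrected.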

[2] = biological target: T1, Histone-lysine N-methyltransferase SMYD3 (Homo sapiens); test: Binding affinity to full length recombinant SMYD3 (unknown origin) at Cys186 residue overexpressed in Escherichia coli Rosetta cells assessed as covalent adduct formation measured for 24 hrs by LC-MS analysis; settings: dose 1-100 µM
Procedure, shortened: (§2)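 Recombinant SMYD3 expressed in E. coli Rosetta 2, final 10 μM, incubated at 23 °C in Tris 50 mM pH 8.0, 75 mM NaCl with compound at final 1, 10 or 100 μM, or equimolar 10 μM with sampling at 0–24 h. Samples DTT-denatured at 56 °C, iodoacetamide-alkylated, digested overnight with trypsin plus chymotrypsin at 30 °C, then analysed by LC-MS/MS on Q-ToF for adducted peptides. Triplicate.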

[3] = biological target: T1, Histone-lysine N-methyltransferase SMYD3 (Homo sapiens); test: Inhibition of full length recombinant SMYD3 (unknown origin) at 50 uM measured for 1 hr by LC-ESI-MS analysis relative to control
Procedure, shortened: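 SMYD3 preincubated 1 h at 23 °C with compound (SMYD3 5 μM, compound 50 μM, 2% DMSO), or at 5 μM compound for 1 or 24 h. Stopped with H2O/AcCN/FA, peptide methylation quantified by LC-ESI-MS. Duplicate.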

[4] = biological target: T2, Histone-lysine N-methyltransferase SMYD3 (Homo sapiens, UniProt Q9H7B4); test: Inhibition of full length recombinant SMYD3 (unknown origin) measured at 24 hrs
T2 sequence (Q9H7B4 whole entry): T1 sequence (whole entry)

MDA-MB-231 [5] = test: Downregulation of CDK2 mRNA expression in human MDA-MB-231 cells at 50 uM measured for 48 to 72 hrs by RT-qPCR analysis; format: functional, cell-based; settings: time 48-72 hrs
Procedure, shortened: (§3)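 MDA-MB-231 or SMYD3-knockout (CRISPR/Cas9) MDA-MB-231 cells in DMEM/10% FBS treated 48 h with 0.5–50 μM compound, or 72 h with reference inhibitor at 10–50 μM; DMSO control. Total RNA extracted with TRI reagent, CDK2, c-MET, FN1 and N-CAD transcripts measured by RT-qPCR and quantified by the ddCT method.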

MDA-MB-231 [6] = test: Downregulation of c-MET mRNA expression in human MDA-MB-231 cells at 50 uM measured for 48 to 72 hrs by RT-qPCR analysis; format: functional, cell-based; settings: time 48-72 hrs; procedure, shortened: as §3
MDA-MB-231 [7] = test: Downregulation of FN1 mRNA expression in human MDA-MB-231 cells at 50 uM measured for 48 to 72 hrs by RT-qPCR analysis; format: functional, cell-based; settings: time 48-72 hrs; procedure, shortened: as §3
MDA-MB-231 [8] = test: Downregulation of N-cadherin mRNA expression in human MDA-MB-231 cells at 50 uM measured for 48 to 72 hrs by RT-qPCR analysis; format: functional, cell-based; settings: time 48-72 hrs; procedure, shortened: as §3
[9] = biological target: T1, Histone-lysine N-methyltransferase SMYD3 (Homo sapiens); test: Inhibition of full length recombinant SMYD3 (unknown origin) at 5 uM measured at 24 hrs by LC-ESI-MS analysis relative to control
MDA-MB-231 [10] = test: Downregulation of CDK2 mRNA expression in human MDA-MB-231 cells at 0.5 uM by RT-qPCR analysis; format: functional, cell-based; procedure, shortened: as §3
[11] = biological target: T2, Histone-lysine N-methyltransferase SMYD3; test: Binding affinity to full length recombinant SMYD3 (unknown origin) overexpressed in Escherichia coli Rosetta cells assessed as dissociation constant by SPR analysis; procedure, shortened: as §1
[12] = biological target: T1, Histone-lysine N-methyltransferase SMYD3 (Homo sapiens); test: Binding affinity to full length recombinant SMYD3 (unknown origin) at Cys186 residue overexpressed in Escherichia coli Rosetta cells assessed as covalent adduct formation at 1 to 100 uM measured for 24 hrs by LC-MS analysis relative to control; settings: dose 1-100 µM; procedure, shortened: as §2
[13] = biological target: T1, Histone-lysine N-methyltransferase SMYD3 (Homo sapiens); test: Binding affinity to full length recombinant SMYD3 (unknown origin) at Cys186 residue overexpressed in Escherichia coli Rosetta cells assessed as covalent adduct formation at 1 to 100 uM by LC-MS analysis; settings: dose 1-100 µM, time <= 24.0 hrs, TDE = time-dependent effect; procedure, shortened: as §2
[14] = biological target: T1, Histone-lysine N-methyltransferase SMYD3 (Homo sapiens); test: Binding affinity to full length recombinant SMYD3 (unknown origin) at Cys186 residue overexpressed in Escherichia coli Rosetta cells assessed as covalent adduct formation at 1 to 100 uM measured after 1 hr by LC-MS analysis relative to control; settings: dose 1-100 µM; procedure, shortened: as §2
[15] = biological target: T2, Histone-lysine N-methyltransferase SMYD3; test: Binding affinity to full length recombinant SMYD3 (unknown origin) overexpressed in Escherichia coli Rosetta cells assessed as inhibition constant measured after 1 hr by LC-MS analysis
[16] = biological target: T1, Histone-lysine N-methyltransferase SMYD3 (Homo sapiens); test: Binding affinity to full length recombinant SMYD3 (unknown origin) overexpressed in Escherichia coli Rosetta cells assessed as inactivation constant measured after 1 hr by LC-MS analysis
[17] = biological target: T1, Histone-lysine N-methyltransferase SMYD3 (Homo sapiens); test: Binding affinity to full length recombinant SMYD3 (unknown origin) overexpressed in Escherichia coli Rosetta cells assessed as Kinact/Ki ratio measured after 1 hr by LC-MS analysis
[18] = Stability in human plasma measured at 6 hrs by LC-MS analysis; format: ADME, cell-free
Procedure, shortened: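 Compound spiked to final 10 μM into healthy-volunteer human plasma and held at 37 °C with gentle agitation. At 0–360 min, proteins precipitated with ice-cold acetonitrile containing propranolol internal standard. Supernatant dried, reconstituted, analysed by LC-MS with SIM (m/z 312; IS 260). Analyte/IS peak-area ratio followed over time, relative to time 0.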

MDA-MB-231 [19] = test: Downregulation of C-MET mRNA expression in human MDA-MB-231 cells at 0.5 uM by RT-qPCR analysis; format: functional, cell-based; procedure, shortened: as §3
MDA-MB-231 [20] = test: Effect on CDK2 mRNA expression in SMYD3 knockout human MDA-MB-231 cells at 0.5 to 5 uM measured for 48 to 72 hrs by RT-qPCR analysis; format: functional, cell-based; settings: dose 0.5-5 µM, time 48-72 hrs; procedure, shortened: as §3
MDA-MB-231 [21] = test: Effect on c-MET mRNA expression in SMYD3 knockout human MDA-MB-231 cells at 0.5 to 5 uM measured for 48 to 72 hrs by RT-qPCR analysis; format: functional, cell-based; settings: dose 0.5-5 µM, time 48-72 hrs; procedure, shortened: as §3
MDA-MB-231 [22] = test: Effect on FN1 mRNA expression in SMYD3 knockout human MDA-MB-231 cells at 0.5 to 5 uM measured for 48 to 72 hrs by RT-qPCR analysis; format: functional, cell-based; settings: dose 0.5-5 µM, time 48-72 hrs; procedure, shortened: as §3
MDA-MB-231 [23] = test: Effect on N-cadherin mRNA expression in SMYD3 knockout human MDA-MB-231 cells at 0.5 to 5 uM measured for 48 to 72 hrs by RT-qPCR analysis; format: functional, cell-based; settings: dose 0.5-5 µM, time 48-72 hrs; procedure, shortened: as §3
[24] = biological target: T1, Histone-lysine N-methyltransferase SMYD3 (Homo sapiens); test: Inhibition of SMYD3 in human HCT-116 cells assessed as decrease in ERK1/2 phosphorylation upto 5 uM by immunoblotting analysis; format: cell-based; settings: time 48-72 hrs, TDE = time-dependent effect
Procedure, shortened: (§4)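 HCT116 or MDA-MB-231 cells treated with compound, DMSO as control. Whole-cell lysates in Tris/EDTA/NaCl/1% Triton X-100 with protease and phosphatase inhibitors. 20 μg protein run on 7.5% SDS-PAGE and blotted to nitrocellulose, probed for phospho-ERK1/2 (Thr202/Tyr204), total ERK1/2 and cleaved PARP, with actin as loading control.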

[25] = biological target: T1, Histone-lysine N-methyltransferase SMYD3 (Homo sapiens); test: Inhibition of SMYD3 in human HCT-116 cells assessed as decrease in ERK1/2 phosphorylation measured for 48 to 72 hrs by immunoblotting analysis; format: cell-based; settings: dose <= 5.0 µM, time 48-72 hrs; procedure, shortened: as §4
[26] = biological target: T1, Histone-lysine N-methyltransferase SMYD3 (Homo sapiens); test: Inhibition of SMYD3 in human MDA-MB-231 cells assessed as decrease in ERK1/2 phosphorylation upto 5 uM by immunoblotting analysis; format: cell-based; settings: time 48-72 hrs, TDE = time-dependent effect; procedure, shortened: as §4
[27] = biological target: T1, Histone-lysine N-methyltransferase SMYD3 (Homo sapiens); test: Inhibition of SMYD3 in human MDA-MB-231 cells assessed as decrease in ERK1/2 phosphorylation measured for 48 to 72 hrs by immunoblotting analysis; format: cell-based; settings: dose <= 5.0 µM, time 48-72 hrs; procedure, shortened: as §4
[28] = biological target: T1, Histone-lysine N-methyltransferase SMYD3 (Homo sapiens); test: Inhibition of SMYD3 in human MDA-MB-231 cells assessed as decrease in cleaved PARP level at 5 uM measured for 48 to 72 hrs by immunoblotting analysis; format: cell-based; settings: time 48-72 hrs; procedure, shortened: as §4
[29] = biological target: T1, Histone-lysine N-methyltransferase SMYD3 (Homo sapiens); test: Inhibition of SMYD3 in human HCT-116 cells assessed as increase in cleaved PARP level at 5 uM measured for 48 to 72 hrs by immunoblotting analysis; settings: time 48-72 hrs
MDA-MB-231 [30] = test: Antiproliferative activity against in human MDA-MB-231 cells assessed as reduction in cell viability measured after 48 hrs by trypan blue staining based phase contrast microscopic analysis; format: functional
Procedure, shortened: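 MDA-MB-231 cells in DMEM with 10% FBS and penicillin/streptomycin at 37 °C, 5% CO2, treated 48 h at 5 μM (vehicle 0.5% DMSO, DMSO control). Floating plus trypsinized adherent cells pooled, mixed with 0.01% trypan blue, unstained and stained cells counted by phase-contrast microscopy, % viable cells calculated. Mean ± SD, n=3.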

[31] = biological target: T1, Histone-lysine N-methyltransferase SMYD3 (Homo sapiens); test: Inhibition of SMYD3 in human HCT-116 cells assessed as decrease in cleaved PARP level at 5 uM measured for 48 to 72 hrs by immunoblotting analysis; format: cell-based; settings: time 48-72 hrs; procedure, shortened: as §4

Row | SMILES | Activity [1] | Activity [2] | inhibition [3] [%] | IC50 [4] [µM] | inhibition [9] [%] | Kd [11] [µM] | inhibition [24] | inhibition [25] | inhibition [26] | inhibition [27] | inhibition [28] | other results
1 | O=C(CCl)NC1CCN(C(=O)c2cc(C3CC3)on2)CC1 | Active | Dose-Dependent Effect | 14 | – | – | – | – | – | – | – | – | –
2 | Cc1cc(C(=O)N2CCC(NC(=O)CCl)CC2)no1 | inactive | – | < 5 | – | – | – | – | – | – | – | – | –
3 | NC1CCN(C(=O)c2cc(C3CC3)on2)CC1 | – | – | 5 | – | – | – | – | – | – | – | – | –
4 | O=C1Cc2cc(C(=O)N[C@H]3C[C@H]4CC[C@@H](C3)C4S(=O)(=O)CC3CCN(CCCC(F)(F)F)CC3)c(Cl)cc2N1 (some centres not stated) | – | – | 100 | 0.689 | 50.2 | – | – | – | – | – | – | Activity (MDA-MB-231 [5]): Active; Activity (MDA-MB-231 [6]): Active; Activity (MDA-MB-231 [7]): Active; Activity (MDA-MB-231 [8]): Active
5 | O=C(NC1CCN(C(=O)CCl)CC1)c1cc(C2CC2)on1 | Active | Dose-Dependent Effect | 92.1 | 0.37 | 85.6 | 13 | Tde | Dose-Dependent Effect | Tde | Dose-Dependent Effect | Active | Activity (MDA-MB-231 [10]): Active; Activity [12]: 100%; Activity [13]: Tde; Activity [14]: 50%; Ki [15]: 6.11 µM; Kinact [16]: 4.49 10^-4/s; Ratio [17]: 73.5 M⁻¹ s⁻¹; remaining at 6 h [18]: 76%; Activity (MDA-MB-231 [19]): Active; Activity (MDA-MB-231 [20]): inactive; Activity (MDA-MB-231 [21]): inactive; Activity (MDA-MB-231 [22]): inactive; Activity (MDA-MB-231 [23]): inactive; inhibition [29]: Active
6 | O=C(NC1CCNCC1)c1cc(C2CC2)on1 | – | – | 29.1 | – | – | 32 | Tde | Dose-Dependent Effect | Tde | Dose-Dependent Effect | inactive | Activity (MDA-MB-231 [30]): inactive; inhibition [31]: inactive
